Results on 23 molecules are retold here after ChEMBL document CHEMBL1122031, “(+/-)-4-Aryl-4,5-dihydro-3H-1,3-benzodiazepines. 2. Nuclear-substituted analogues of (+/-)-4,5-dihydro-2,3-dimethyl-4-phenyl-3H-1,3-benzodiazepine and (+/-)-4,5-dihydro-2-ethyl-3-methyl-4-phenyl-3H-1,3-benzodiazepine as potential antidepressant agents” (1982).

Assay type in all cases: functional
For experiment [1], the species on record is Mus musculus. Description: Evaluated for prevention of amphetamine aggregation toxicity in mice,.
For experiment [2], the species on record is Mus musculus. The experiment is described as follows: Inhibition of pentylenetetrazole (PTZ)-induced lethality in mice.
Experiment [3] deals with Mus musculus. The experiment is described as follows: Inhibition of tetrabenazine-induced ptosis (TBZ) in mice by peroral administration. Particulars: po. The gist of the method:
(§1)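 Mice dosed with the compound and scored for prevention of tetrabenazine-induced ptosis. ED₅₀ was derived by linear regression analysis and reported with 95% confidence limits.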

The test system of a further experiment is Rattus norvegicus. Description: Compound, administered intraperitoneally and was evaluated for potentiation of the 5-hydroxytryptophan-induced behavioral syndrome in pargyline pretreated rats. Particulars: ip.
Experiment [4] has as its system Mus musculus. Description: Compound, administered intraperitoneally and was evaluated for inhibition of pentylenetetrazole (PTZ)-induced lethality in mice. Particulars: ip.
Experiment [5] has as its system Mus musculus. The experiment is described as follows: Compound, administered perorally and was evaluated for prevention of amphetamine aggregation toxicity in mice. Particulars: po.
Experiment [6] concerns Mus musculus. The experiment is described as follows: Evaluated for antidepressant activity by inhibition of tetrabenazine-induced ptosis (TBZ) in mice by ip administration. The method in brief: as §1

Each structure is given as a SMILES string.

For the molecule `CCC1=Nc2ccccc2CC(c2ccc(C)cc2)N1C` (centres undefined), the ED50 in the experiment filed under Mus musculus [1] was above 20 mg/kg; in the experiment filed under Mus musculus [2] (Mus musculus, read-out: ED50), above 40 mg/kg; in the experiment with Mus musculus [3], 6.1 mg/kg; in the experiment on Rattus norvegicus, above 10 mg/kg.

`CC1=Nc2ccccc2CC(c2ccccc2C)N1C` (centres undefined): the 50% effective dose (ED50) was above 20 mg/kg in the experiment listed under Mus musculus [1]; above 40 mg/kg in the experiment filed under Mus musculus [2] (Mus musculus, read-out: ED50); 5.5 mg/kg with Mus musculus [3].

With `CC1=Nc2ccccc2CC(c2ccc(F)cc2)N1C` (centres undefined), the 50% effective dose (ED50) in the experiment filed under Mus musculus [1] is above 20 mg/kg; in the experiment filed under Mus musculus [2] (Mus musculus, read-out: ED50), above 40 mg/kg; in the experiment on Mus musculus [3], 3.6 mg/kg; in the experiment with Rattus norvegicus, above 10 mg/kg.

With `COc1ccc(C2Cc3ccccc3N=C(C)N2C)cc1` (centres undefined), the ED50 in the experiment with Mus musculus [4] is above 40 mg/kg; in the experiment with Mus musculus [5], above 20 mg/kg; with Mus musculus [3] it was 19.8 mg/kg.

Turning to `CCC1=Nc2ccc(Cl)cc2CC(c2ccccc2)N1C` (centres undefined), the 50% effective dose (ED50) is above 40 mg/kg in the experiment filed under Mus musculus [2]; above 20 mg/kg in the experiment listed under Mus musculus [2] (Mus musculus, read-out: ED50); around 20 mg/kg with Mus musculus [6].

In the experiment on Mus musculus [3], `CN(C)CCC=C1c2ccccc2CCc2ccccc21` [AMITRIPTYLINE] displayed an ED50 of 1.9 mg/kg.

As to `CC1=Nc2ccc(Cl)cc2CC(c2ccccc2)N1C` (centres undefined), the ED50 in the experiment listed under Mus musculus [1] is above 20 mg/kg; in the experiment filed under Mus musculus [2] (Mus musculus, read-out: ED50) it was above 40 mg/kg; with Mus musculus [6], at least 20 mg/kg.

In turn, `CCC1=Nc2ccccc2CC(c2ccc(F)cc2)N1C` (centres undefined) gave a median effective dose (ED50) in the experiment with Mus musculus [3] of 8.4 mg/kg.

For `CC1=Nc2ccccc2CC(c2ccccc2)N1C` (centres undefined) [DAZEPINIL], the 50% effective dose (ED50) in the experiment listed under Mus musculus [1] was above 20 mg/kg; in the experiment listed under Mus musculus [2] (Mus musculus, read-out: ED50) it was above 40 mg/kg; in the experiment with Mus musculus [3], 2.1 mg/kg; in the experiment with Rattus norvegicus, above 10 mg/kg.

As for `CCC1=Nc2ccccc2CC(c2ccc(OC)c(OC)c2)N1C` (centres undefined), the figures for the ED50 in the experiment with Mus musculus [4], in the experiment on Mus musculus [5] and in the experiment with Mus musculus [6] were above 40 mg/kg, above 20 mg/kg and 8.2 mg/kg, respectively.

As to `CCC1=Nc2ccccc2CC(c2ccccc2C)N1C` (centres undefined), the ED50 in the experiment filed under Mus musculus [2] is above 20 mg/kg; in the experiment listed under Mus musculus [2] (Mus musculus, read-out: ED50) it was above 40 mg/kg; with Mus musculus [3] it was 3.1 mg/kg.

For the molecule `CCC1=Nc2ccccc2CC(c2ccccc2F)N1C` (centres undefined), the ED50 is above 20 mg/kg in the experiment listed under Mus musculus [1]; above 40 mg/kg in the experiment listed under Mus musculus [2] (Mus musculus, read-out: ED50); 7 mg/kg in the experiment on Mus musculus [3].

Regarding `CCC1=Nc2ccccc2CC(c2ccc(OC)cc2)N1C` (centres undefined), the ED50 in the experiment with Mus musculus [4] is above 40 mg/kg; with Mus musculus [5], above 20 mg/kg; with Mus musculus [3] it was 2.8 mg/kg.

Consider `CCC1=Nc2ccccc2CC(c2ccccc2)N1C` (centres undefined), for which the ED50 is above 20 mg/kg in the experiment filed under Mus musculus [1]; above 40 mg/kg in the experiment listed under Mus musculus [2] (Mus musculus, read-out: ED50); 1.6 mg/kg in the experiment on Mus musculus [3]; above 10 mg/kg in the experiment with Rattus norvegicus.

Take `CC1=Nc2ccccc2CC(c2ccccc2F)N1C` (centres undefined): the ED50 in the experiment filed under Mus musculus [1] was above 20 mg/kg; in the experiment listed under Mus musculus [2] (Mus musculus, read-out: ED50) it was above 40 mg/kg; with Mus musculus [3], 7.6 mg/kg; in the experiment on Rattus norvegicus, above 10 mg/kg.

For `COc1ccc(C2Cc3ccccc3N=C(C)N2C)cc1OC` (centres undefined), the median effective dose (ED50) is above 40 mg/kg in the experiment on Mus musculus [4], above 20 mg/kg in the experiment on Mus musculus [5] and 5 mg/kg with Mus musculus [3].

As to `CCC1=Nc2ccccc2CC(c2ccccc2Cl)N1C` (centres undefined), the median effective dose (ED50) in the experiment on Mus musculus [3] was 4.1 mg/kg.

Take `CCC1=Nc2ccc(Cl)cc2CC(c2ccccc2F)N1C` (centres undefined): the median effective dose (ED50) in the experiment filed under Mus musculus [2] is above 20 mg/kg; in the experiment listed under Mus musculus [2] (Mus musculus, read-out: ED50), above 40 mg/kg; in the experiment on Mus musculus [6], above 20 mg/kg.

Turning to `CCC1=Nc2ccccc2CC(c2ccc(Cl)cc2)N1C` (centres undefined), the ED50 in the experiment listed under Mus musculus [2] (Mus musculus, read-out: ED50) is above 20 mg/kg; in the experiment with Mus musculus [6], below 5 mg/kg.

`CC1=Nc2ccccc2CC(c2ccc(C)cc2)N1C` (centres undefined): the ED50 was above 20 mg/kg in the experiment listed under Mus musculus [1]; above 40 mg/kg in the experiment listed under Mus musculus [2] (Mus musculus, read-out: ED50); 5.2 mg/kg in the experiment on Mus musculus [3]; above 10 mg/kg in the experiment with Rattus norvegicus.

Regarding `CC1=Nc2ccccc2CC(c2ccccc2Cl)N1C` (centres undefined), the ED50 in the experiment listed under Mus musculus [1] is above 20 mg/kg; in the experiment listed under Mus musculus [2] (Mus musculus, read-out: ED50), above 40 mg/kg; in the experiment on Mus musculus [6] it was above 5 mg/kg.

Take `CC1=Nc2ccccc2CC(c2ccc(Cl)cc2)N1C` (centres undefined): the ED50 in the experiment listed under Mus musculus [1] is above 20 mg/kg; in the experiment filed under Mus musculus [2] (Mus musculus, read-out: ED50), above 40 mg/kg; in the experiment on Mus musculus [3], 0.52 mg/kg; in the experiment with Rattus norvegicus, above 10 mg/kg.

With `CC1=Nc2ccc(Cl)cc2CC(c2ccccc2F)N1C` (centres undefined), the 50% effective dose (ED50) in the experiment listed under Mus musculus [1] was above 20 mg/kg; in the experiment listed under Mus musculus [2] (Mus musculus, read-out: ED50), above 40 mg/kg; in the experiment on Mus musculus [6] it was above 20 mg/kg.
